Measured values from ChEMBL document CHEMBL1649383, “Mode of action of epoxyphomalins A and B and characterization of related metabolites from the marine-derived fungus Paraconiothyrium sp” (J Nat Prod, 2010).
≈ marks a conversion by molar mass, not a printed value.

Key:
DU-145 [1] = assay: Cytotoxicity against human DU145 cells at 10 ug/ml relative to control; format: functional
HT-29 [2] = assay: Cytotoxicity against human HT-29 cells at 0.001 ug/ml relative to control; format: functional
SF-268 [3] = assay: Cytotoxicity against human SF268 cells at 0.1 ug/ml relative to control; format: functional
[4] = Cytotoxicity against human MEXF 520L cells at 0.001 ug/ml relative to control; format: functional
[5] = Cytotoxicity against human RXF 1781L cells at 0.01 ug/ml relative to control; format: functional
HCT-116 = assay: Cytotoxicity against human HCT116 cells at 0.001 ug/ml relative to control; format: functional
[6] = Cytotoxicity against human LXFA 289L cells at 0.01 ug/ml relative to control; format: functional
[7] = Cytotoxicity against human CNXF 498NL cells at 0.1 ug/ml relative to control; format: functional
[8] = Cytotoxicity against human CNXF 498NL cells at 0.01 ug/ml relative to control; format: functional
[9] = Cytotoxicity against human BXF 1218L cells at 1 ug/ml relative to control; format: functional
[10] = Cytotoxicity against human LXFA 526L cells at 0.001 ug/ml relative to control; format: functional
[11] = Cytotoxicity against human LXFA 289L cells at 0.1 ug/ml relative to control; format: functional
[12] = Cytotoxicity against human MEXF 514L cells at 1 ug/ml relative to control; format: functional
[13] = Cytotoxicity against human PC3M cells; format: functional, cell-based; conditions: PC-3M
Procedure, shortened: (§1)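 Monolayer cell survival and proliferation assay run across a panel of 36 human tumor cell lines, with IC50 determined from the resulting growth data.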

CWR22R [14] = assay: Cytotoxicity against human 22Rv1 cells at 0.01 ug/ml relative to control; format: functional
[15] = Cytotoxicity against human OVXF 1619L cells; format: functional, cell-based; procedure, shortened: as §1
[16] = Cytotoxicity against human CNXF 498NL cells at 0.001 ug/ml relative to control; format: functional
[17] = Cytotoxicity against human MEXF 462NL cells at 0.1 ug/ml relative to control; format: functional
[18] = Cytotoxicity against human BXF 1218L cells; format: functional, cell-based
Procedure, shortened: (§2)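 Monolayer cell survival and proliferation assay, run within a panel of 36 human tumor cell lines; IC50 determined per cell line.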

[19] = Cytotoxicity against human PAXF 1657L cells at 0.1 ug/ml relative to control; format: functional
CWR22R [20] = assay: Cytotoxicity against human 22Rv1 cells at 0.1 ug/ml relative to control; format: functional
[21] = Cytotoxicity against human RXF 393NL cells at 0.01 ug/ml relative to control; format: functional
T-24 [22] = assay: Cytotoxicity against human T24 cells at 10 ug/ml relative to control; format: functional
OVCAR-3 [23] = assay: Cytotoxicity against human OVCAR3 cells at 0.01 ug/ml relative to control; format: functional
[24] = Cytotoxicity against human CNXF 498NL cells; format: functional, cell-based; procedure, shortened: as §2
[25] = Cytotoxicity against human LXFA 289L cells at 10 ug/ml relative to control; format: functional
[26] = Cytotoxicity against human RXF 944L cells at 1 ug/ml relative to control; format: functional
[27] = Cytotoxicity against human PXF 1752L cells at 0.01 ug/ml relative to control; format: functional
LNCaP = assay: Cytotoxicity against human LNCAP cells at 10 ug/ml relative to control; format: functional
[28] = Cytotoxicity against human PXF 1752L cells; format: functional, cell-based; procedure, shortened: as §1
DU-145 [29] = assay: Cytotoxicity against human DU145 cells at 0.01 ug/ml relative to control; format: functional
PANC-1 [30] = assay: Cytotoxicity against human PANC1 cells at 0.1 ug/ml relative to control; format: functional
[31] = Cytotoxicity against human LXFA 526L cells at 0.01 ug/ml relative to control; format: functional
[32] = Cytotoxicity against human RXF 944L cells; format: functional, cell-based; procedure, shortened: as §1
OVCAR-3 [33] = assay: Cytotoxicity against human OVCAR3 cells at 10 ug/ml relative to control; format: functional
[34] = Cytotoxicity against human MEXF 520L cells at 1 ug/ml relative to control; format: functional
MCF7 = assay: Cytotoxicity against human MCF7 cells at 0.1 ug/ml relative to control; format: functional
[35] = Cytotoxicity against human OVXF 1619L cells at 0.001 ug/ml relative to control; format: functional
[36] = Cytotoxicity against human PAXF 1657L cells at 0.001 ug/ml relative to control; format: functional
[37] = Cytotoxicity against human GXF251L cells; format: functional, cell-based; conditions: GXF 251L; procedure, shortened: as §2
PANC-1 [38] = assay: Cytotoxicity against human PANC1 cells at 1 ug/ml relative to control; format: functional
[39] = Cytotoxicity against human MEXF 514L cells at 0.1 ug/ml relative to control; format: functional
[40] = Cytotoxicity against human HNXF 536L cells at 0.01 ug/ml relative to control; format: functional
SF-268 [41] = assay: Cytotoxicity against human SF268 cells at 10 ug/ml relative to control; format: functional
CWR22R [42] = assay: Cytotoxicity against human 22Rv1 cells at 10 ug/ml relative to control; format: functional
[43] = Cytotoxicity against human MEXF 514L cells at 10 ug/ml relative to control; format: functional
[44] = Cytotoxicity against human RXF 944L cells at 10 ug/ml relative to control; format: functional
[45] = Cytotoxicity against human MEXF 462NL cells at 10 ug/ml relative to control; format: functional
[46] = Cytotoxicity against human RXF 944L cells at 0.1 ug/ml relative to control; format: functional
T-24 [47] = assay: Cytotoxicity against human T24 cells at 0.1 ug/ml relative to control; format: functional
CWR22R [48] = assay: Cytotoxicity against human 22Rv1 cells at 1 ug/ml relative to control; format: functional
[49] = Cytotoxicity against human UXF 1138L cells at 0.01 ug/ml relative to control; format: functional
[50] = Cytotoxicity against human RXF 1781L cells at 0.1 ug/ml relative to control; format: functional
[51] = Cytotoxicity against human MEXF 394NL cells at 0.1 ug/ml relative to control; format: functional
HT-29 [52] = assay: Cytotoxicity against human HT-29 cells; format: functional, cell-based; procedure, shortened: as §2
[53] = Cytotoxicity against human RXF 486L cells at 10 ug/ml relative to control; format: functional

## C=C1[C@@H](O)[C@H]2O[C@@]2(C[C@H]2C(C)=CC[C@H]3C(C)(C)CCC[C@]23C)[C@@H](O)[C@H]1O [EPOXYPHOLAMIN D]
DU-145 [1]
  Activity: 12%
HT-29 [2]
  Activity: 97%
SF-268 [3]
  Activity: 82%
[4]
  Activity: 97%
[5]
  Activity: 95%
HCT-116
  Activity: 88%
[6]
  Activity: 101%
[7]
  Activity: 71%
[8]
  Activity: 91%
[9]
  Activity: 29%
[10]
  Activity: 109%
[11]
  Activity: 106%
[12]
  Activity: 115%
[13]
  IC50: 720 nM
  IC70: 0.605 µg/mL (≈ 1.67 µM)
  IC90: 4.12 µg/mL (≈ 11.4 µM)
CWR22R [14]
  Activity: 81%
[15]
  IC50: 10.2 µM
  IC70: 6.09 µg/mL (≈ 16.8 µM)
  IC90: 10 µg/mL (≈ 27.6 µM)
[16]
  Activity: 102%
[17]
  Activity: 167%
[18]
  IC50: 1430 nM
  IC70: 0.969 µg/mL (≈ 2.67 µM)
  IC90: > 10 µg/mL
[19]
  Activity: 92%
CWR22R [20]
  Activity: 90%
[21]
  Activity: 126%
T-24 [22]
  Activity: 7%
OVCAR-3 [23]
  Activity: 98%
[24]
  IC50: 3.45 µM
  IC70: 3.09 µg/mL (≈ 8.53 µM)
  IC90: 7.63 µg/mL (≈ 21 µM)
[25]
  Activity: 39%
[26]
  Activity: 102%
[27]
  Activity: 101%
LNCaP
  Activity: 27%
[28]
  IC50: 2290 nM
  IC70: 3.05 µg/mL (≈ 8.42 µM)
  IC90: 12.3 µg/mL (≈ 34 µM)
DU-145 [29]
  Activity: 76%
PANC-1 [30]
  Activity: 97%
[31]
  Activity: 104%
[32]
  IC50: 10.8 µM
  IC70: 6.58 µg/mL (≈ 18.1 µM)
  IC90: 11.1 µg/mL (≈ 30.6 µM)
OVCAR-3 [33]
  Activity: 13%
[34]
  Activity: 86%
MCF7
  Activity: 96%
[35]
  Activity: 122%
[36]
  Activity: 100%
[37]
  IC50: 2070 nM
  IC70: 2.75 µg/mL (≈ 7.6 µM)
  IC90: 17.4 µg/mL (≈ 47.9 µM)
PANC-1 [38]
  Activity: 68%
[39]
  Activity: 142%
[40]
  Activity: 76%
SF-268 [41]
  Activity: 1%
CWR22R [42]
  Activity: 11%
[43]
  Activity: 11%
[44]
  Activity: 14%
[45]
  Activity: 12%
[46]
  Activity: 95%
T-24 [47]
  Activity: 104%
CWR22R [48]
  Activity: 48%
[49]
  Activity: 107%
[50]
  Activity: 98%
[51]
  Activity: 99%
HT-29 [52]
  IC50: 10.8 µM
  IC70: 5.73 µg/mL (≈ 15.8 µM)
  IC90: 8.41 µg/mL (≈ 23.2 µM)
[53]
  Activity: 10%
